Screening data: PubChem, Sanford-Burnham Center for Chemical Genomics
hIAP inh: blocks human intestinal alkaline phosphatase | inhibition, % at 10 µM | 330,000 compounds, 0.12% hits | P09923 | AID 2544 | purified IAP, CDP-Star luminescence, 30 min;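 active means inhibition reaching a set limit with compound at 10 µM in the primary screen, cut at about 35% in these data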;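 further: plate controls were DMSO wells with enzyme for no effect and no-enzyme buffer wells for full effect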
Target sequence (P09923 whole entry, looked up): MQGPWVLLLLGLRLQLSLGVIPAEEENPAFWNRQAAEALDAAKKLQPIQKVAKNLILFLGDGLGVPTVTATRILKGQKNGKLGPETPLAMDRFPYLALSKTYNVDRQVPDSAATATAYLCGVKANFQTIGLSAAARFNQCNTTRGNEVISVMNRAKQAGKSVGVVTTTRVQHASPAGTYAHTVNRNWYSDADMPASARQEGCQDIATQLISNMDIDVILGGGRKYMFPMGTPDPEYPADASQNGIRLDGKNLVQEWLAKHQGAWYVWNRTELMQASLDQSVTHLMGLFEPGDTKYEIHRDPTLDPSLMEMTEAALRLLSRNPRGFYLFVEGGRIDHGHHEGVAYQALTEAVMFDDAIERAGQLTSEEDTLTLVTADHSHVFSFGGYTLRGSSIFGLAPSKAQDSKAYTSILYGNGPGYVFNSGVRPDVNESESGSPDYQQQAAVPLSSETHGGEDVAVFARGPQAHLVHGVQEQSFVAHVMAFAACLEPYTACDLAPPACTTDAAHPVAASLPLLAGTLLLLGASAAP
mIAP inh: mouse IAP inhibition | purified mouse IAP, CDP-Star luminescence, 30 min | inhibition, % at 10 µM | 330,000 compounds, 0.2% hits | AID 2806;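 active means inhibition of at least 40% at 10 µM in the primary screen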;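 further: plate controls were DMSO with enzyme for no effect and no enzyme wells for full effect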
hIAP act: human IAP activation | activation factor at 10 µM | 330,000 compounds, 0.16% hits | AID 2524 | purified human IAP, CDP-Star luminescence, 30 min; stronger effect = higher value; 1 = vehicle-only enzyme, 0 = enzyme-free background;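 active means activation factor of the enzyme at least 2-fold when tested at 20 µM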
bIAP inh: intestinal alkaline phosphatase (bovine) inhibition; 190,000 tested, under 10 active; inhibition, % at 20 µM; AID 1019; purified bovine IAP, CDP-star luminescence, 30 min;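 active means over 50% inhibition of intestinal alkaline phosphatase at 20 µM in the single-dose screen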
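test system = bovine IAP enzyme | medium = DEA buffer 100 mM, pH 9.8, with MgCl2 1.0 mM, ZnCl2 0.02 mM | detection = luminescence | dosing = single compound dose of 20 µM, 2% DMSO final | incubation = 30 min reaction at room temperature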
mIAP activ: increases mouse intestinal alkaline phosphatase activity. muIAP, CDP-Star luminescence, 30 min; stronger effect = higher value; 1 = vehicle-only enzyme signal, 0 = enzyme-free wells. activation factor at 10 µM. 330,000 compounds, 0.24% hits. AID 2805;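 active means activation factor of at least 2 at 20 µM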
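Assay system: mouse IAP enzyme; reagent: chemiluminescent substrate CDP-Star; dosing: test compounds delivered from DMSO solution; schedule: 30 min at room temperature; measured by: luminescence from enzymatic CDP-Star hydrolysis; controls: DMSO-only wells and no-enzyme negative control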
bIAP activator: intestinal alkaline phosphatase (bovine) activation; activation factor at 20 µM; AID 1016; purified bovine IAP, CDP-star luminescence, 30 min; stronger effect = higher value; fold of DMSO-control signal, blank-subtracted; 200,000 compounds, 0.17% hits;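 active means activation factor of 2 or more at 20 µM, a signal rise over negative controls twice the positive control's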
Starred values were filed as active, the others as inactive; i = inactive; nt = no result shown. Rows were chosen to be rich in hits. Some 0.79% of all compounds tested hit in one or more screens of this group.

SMILES | hIAP inh | mIAP inh | hIAP act | bIAP inh | mIAP activ | bIAP activator
O=C(NCc1ccccc1)NC12CC3CC(CC(C3)C1)C2 | 5 | -10 | 0.95 | nt | 1.1 | nt
O=C(Nc1ccccc1)Nc1ccc(-n2ccc(C(F)(F)F)n2)cc1 | -21 | -142 | 1.2 | nt | 2.4* | nt
COC(=O)Cc1ccc(NC(=S)NCCSc2ccc(C)cc2)cc1 | 1 | -69 | 0.99 | 18 | 1.7 | 0.8
CC1(C)Oc2ccc3ccc(=O)oc3c2/C(=C/Nc2ccccc2)C1=O | 4 | 41* | 0.96 | 16 | 0.59 | 0.8
Cc1ccc(Nc2nc(-c3ccc(F)cc3)cs2)nc1 | 5 | -7 | 0.95 | nt | 1.1 | nt
CCN(CC(=O)Nc1ccc(NC(C)=O)cc1)C(=O)CSc1ncnc2sc(C)c(C)c12 | -2 | 7 | 1 | nt | 0.93 | nt
CSc1ccc(CNCCCN(C)C)cc1 | 17 | 4 | 0.83 | -3 | 0.96 | 1
Cc1ccccc1-c1cc2nc(C)c(Cl)c(=O)n2[nH]1 | -2 | 6 | 1 | nt | 0.94 | nt
COc1ccc(CCNC(=S)NCc2ccc(Cl)c(Cl)c2)cc1OC | -17 | -104 | 1.2 | -6 | 2* | 1.1
CCCCN1C(=O)/C(=C/C=C2\Oc3ccccc3N2CC)SC1=S | nt | nt | nt | 31 | nt | 0.7
CCN1C(=O)/C(=C2\C=Cc3ccccc3N2CC)SC1=S | 30 | 41* | 0.7 | 25 | 0.59 | 0.7
CCOC(=O)c1c(NC(=O)C2CCCN(S(=O)(=O)c3ccc(C)cc3)C2)sc2c1CCCC2 (configuration not stated) | 22 | 2 | 0.78 | 10 | 0.98 | 0.9
O=C1COc2ccc(C(=O)COC(=O)c3cnc(Cl)c(Cl)c3)cc2N1 | -8 | -2 | 1.1 | -6 | 1 | 1.1
Cc1cc(C)cc(N2CC(O)=C(c3nc4ccccc4c(=O)[nH]3)C2=N)c1 | -44 | 5 | 1.4 | -11 | 0.95 | 1.1
CN(C)c1nc(NCc2ccccc2)nc(SCC(=O)Nc2ccccc2)n1 | 3 | -104 | 0.97 | 13 | 2* | 0.9
Cc1ccc(OCCCn2c(CO)nc3ccccc32)cc1 | -22 | 3 | 1.2 | i | 0.97 | 6.7*
O=C(Nc1ccc(F)cc1)Nc1ccccc1N1CCCCC1 | -11 | -161 | 1.1 | nt | 2.6* | nt
O=C(CNC(=O)c1ccco1)OCC(=O)c1ccc(Br)cc1 | -10 | 0 | 1.1 | nt | 1 | nt
CCN(CC)S(=O)(=O)c1ccc(NC(=O)CCC2CCCCC2)cc1 | nt | nt | nt | -128 | nt | 2.3*
O=C(CCCn1cc([N+](=O)[O-])cn1)Nc1ccc2c(c1)OCO2 | 5 | -6 | 0.95 | nt | 1.1 | nt
Clc1cccc(Cl)c1CSc1nnc(-c2ccncc2)s1 | -106 | 2 | 2.1* | nt | 0.98 | nt
O=C(N/N=C/c1ccco1)c1cc(-c2ccc(Br)s2)[nH]n1 | 2 | 16 | 0.98 | nt | 0.84 | nt
CCn1c2ccccc2c2cc(NC(=O)C3CCN(S(=O)(=O)c4cccs4)CC3)ccc21 | -14 | -196 | 1.1 | -33 | 3* | 1.3
S=C(Nc1ccc(Br)cc1)NC1CCCC1 | -18 | -107 | 1.2 | -11 | 2.1* | 1.1
Cc1cccc(NC(=S)NCCC(c2ccccc2)c2ccccc2)c1 | -1 | i | 1 | 10 | 7.6* | 0.9
CC(C)CCCCCCNC(=S)Nc1ccc(S(=O)(=O)N2CCOCC2)cc1 | 6 | -125 | 0.94 | 6 | 2.2* | 0.9
Cc1ccc(OCC(=O)NCCCNC(=O)c2cnccn2)cc1C | -10 | -4 | 1.1 | nt | 1 | nt
C=CCN(C(=O)Cn1nc(C)n2c(cc3cc(C)ccc32)c1=O)c1ccccc1 | -37 | 8 | 1.4 | nt | 0.92 | nt
